For 17 molecules, Block and Activity results are on record in ChEMBL document CHEMBL1122108, “(+/-)-2-Depentylperhydrohistrionicotoxin: a new probe for a regulatory site on the nicotinic acetylcholine receptor-channel” (1982).

Each structure is given as a SMILES string.

The nature of assay [1]: Percent block of sciatic nerve sartorius muscle twitch of frog 60 min after direct stimulation and exposure to 50 uM toxin for 60 min. The class given is functional, Muscle tissue. The gist of the method: (§1)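 Frog sartorius nerve-muscle in oxygenated physiological solution (100% O2, pH 6.9-7.1). Indirect: nerve stimulated with supramaximal 0.05-0.1 ms pulses via Ag-AgCl salt-bridge electrode. Direct: supramaximal 1.0-2.0 ms rectangular pulses at 0.05 Hz through bipolar platinum electrode around mid-muscle. Compounds at 50 µM, diluted in physiological solution just before use, applied 60 min. Twitch tension recorded; means ± SD from at least three muscles.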

Assay [2] in a line: Percent block of sciatic nerve sartorius muscle twitch of frog 30 min after direct stimulation and exposure to 50 uM toxin for 60 min. The assay is classed as functional, Muscle tissue. The gist of the method: as §1
Assay [3] is described as follows: Percent block of sciatic nerve sartorius muscle twitch of frog 30 min after indirect stimulation and exposure to 50 uM toxin for 60 min. The assay is classed as functional, Muscle tissue. The gist of the method: as §1
Assay [4] can be described thus: Percent block of sciatic nerve sartorius muscle twitch of frog 60 min after indirect stimulation and exposure to 50 uM toxin for 60 min. The class given is functional, Muscle tissue. The gist of the method:
as §1

Assay [5] can be described thus: Percent maximum potentiation of the sciatic nerve sartorius muscle twitch after direct stimulation and exposure to 50 uM toxin for 60 min. The assay is classed as functional, frog, Muscle tissue. Summed up:
as §1

The nature of assay [6]: Percent maximum potentiation of the sciatic nerve sartorius muscle twitch after indirect stimulation and exposure to 50 uM toxin for 60 min. The assay is classed as functional, frog, Muscle tissue. The gist of the method: as §1

Regarding `CCCC[C@@H]1[C@H](O)CCCC12CCCCN2C` (some centres undefined), the Block is 5% in assay [1], 5% in assay [2], 62% in assay [3] and 65% in assay [4].
With `CCCCC1C(O)CCCC12CCCCN2C(C)=O` (centres undefined), the Activity is given as 103% in assay [5] and 116% in assay [6]. The Block in assay [1] is reported as 24%; in assay [2] it was 20%; in assay [3] it was 10%; in assay [4], 26%.
Take `CCCC[C@@H]1[C@H](O)CCCC12CCCCN2` (some centres undefined): the Block in assay [1] is given as 30%; in assay [2], 19%; in assay [3] it was 55%; in assay [4], 61%.
For `CCCCCC1CCC[C@]2(CCC[C@H](O)C2CCCC)N1` (some centres undefined) the same measures were 45%, 47%, 100% and 100%.
`CCCCC1C(OC(=O)OC)CCCC12CCCCN2` (centres undefined): the Block was 25% in assay [1], 14% in assay [2], 67% in assay [3] and 82% in assay [4].
In the same order, the values of `CCCC[C@@H]1C(=O)CCCC12CCCCN2C` (some centres undefined) are 33%, 26%, 49% and 56%.
For `CCCCC1C(OC(C)=O)CCCC12CCCCN2C` (centres undefined) the same measures were 25%, 22%, 88% and 94%.
In the same order, the values of `CCCC[C@@H]1[C@@H](OC(C)=O)CCCC12CCCC[N+]2(C)C.[I-]` (some centres undefined) are 47%, 34%, 85% and 91%.
For the molecule `CCCCC1C2CCCC13CCCCN3C(=O)O2` (centres undefined), the Block in assay [1] worked out at 31%; in assay [2] it was 22%; in assay [3], 35%; in assay [4], 66%.
In the same order, the values of `CCCC[C@@H]1[C@H](O)CCCC12CCCC[N+]2(C)C.[I-]` (some centres undefined) are 49%, 48%, 74% and 83%.
On to `CCCCC1C(OC(C)=O)CCCC12CCCCN2C(C)=O` (centres undefined), for which the Activity is 118% in assay [5] and 125% in assay [6]. Besides, the Block in assay [1], in assay [2], in assay [3] and in assay [4] was 0% in each case.
Turning to `CCCCC1C(OC(=O)OC)CCCC12CCCCN2C(=O)OC` (centres undefined), the Block in assay [1], in assay [2], in assay [3] and in assay [4] was 0% in each case.
For the molecule `CCCC[C@@H]1C(=O)CCCC12CCCCN2` (some centres undefined), the Block stood at 25% in assay [1], 8% in assay [2], 46% in assay [3] and 58% in assay [4].
As for `CCCC[C@@H]1C(=O)CCCC12CCCCN2C(C)=O` (some centres undefined), the Activity came to 102% in assay [5] and 117% in assay [6]. For the same molecule, the Block in assay [1] is listed as 6%; in assay [2], 0%; in assay [3], 7%; in assay [4], 20%.
For the molecule `CCCCC1C(O)CCCC12CCCCN2C` (centres undefined), the Block in assay [1] is 30%; in assay [2], 24%; in assay [3], 78%; in assay [4] it was 92%.
For the molecule `CCCCC1C(O)CCCC12CCCCN2` (centres undefined), the Block in assay [1] was 52%; in assay [2], 52%; in assay [3], 96%; in assay [4], 100%.
As to `CCCC[C@@H]1[C@@H](O)CCCC12CCCC[N+]2(C)C.[I-]` (some centres undefined), the Block is given as 43% in assay [1], 29% in assay [2], 39% in assay [3] and 49% in assay [4].
